Data on ten compounds can be found in ChEMBL document CHEMBL5120760, “Terpenoids and Meroterpenoids from Cultures of Two Grass-Associated Species of Amylosporus (Basidiomycota)” (J Nat Prod, 2022).

For test [1], the system named is Mycolicibacterium smegmatis. Briefly: Antibacterial activity against Mycobacterium smegmatis ATCC 700084 assessed as inhibition of bacterial growth incubated for overnight by serial dilution method. The format is functional.
The next test deals with Wickerhamomyces anomalus. Nature of the test: Antifungal activity against Pichia anomala DSM 6766 assessed as inhibition of fungal growth incubated for overnight by serial dilution method. The format is functional, organism-based.
For test [2], the system named is Schizosaccharomyces pombe. Briefly: Antifungal activity against Schizosaccharomyces pombe DSM 70572 assessed as inhibition of fungal growth incubated for overnight by serial dilution method. The format is functional, organism-based.
The next test concerns Mucor hiemalis. Nature of the test: Antifungal activity against Mucor hiemalis DSM 2656 assessed as inhibition of fungal growth incubated for overnight by serial dilution method. The format is functional.
For a further test, the system named is Rhodotorula glutinis. Nature of the test: Antifungal activity against Rhodotorula glutinis DSM 10134 assessed as inhibition of fungal growth incubated for overnight by serial dilution method. The format is functional, organism-based.
For another test, the system named is KB 3-1. Briefly: Cytotoxicity against human KB 3-1 cells assessed as inhibition of cell proliferation incubated for 5 days by MTT assay. The format is functional, cell-based. Conditions: KB 3-1, 120 h. The procedure, abridged: (§1)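 Colorimetric MTT tetrazolium assay, with epothilone B (1 mg/mL stock) as the positive control. IC50 was determined.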
In general terms: Tetrazolium dyes change colour on reduction, which living cells bring about.

A further test has as its system L929. Briefly: Cytotoxicity against mouse L929 cells assessed as inhibition of cell proliferation incubated for 5 days by MTT assay. The format is functional, cell-based. Conditions: L929, 120 h. A digest of the protocol: as §1
The next test concerns Pseudomonas aeruginosa. Briefly: Antibacterial activity against Pseudomonas aeruginosa PA 14 assessed as inhibition of bacterial growth incubated for overnight by serial dilution method. The format is functional, organism-based.
Another test deals with Staphylococcus aureus. Nature of the test: Antibacterial activity against Staphylococcus aureus DSM 346 assessed as inhibition of bacterial growth incubated for overnight by serial dilution method. The format is functional.
In the next test the test system is Bacillus subtilis. Nature of the test: Antibacterial activity aginst Bacillus subtilis DSM 10 assessed as inhibition of bacterial growth incubated for overnight by serial dilution method. The format is functional.
The subject of the next test is Escherichia coli. Briefly: Antibacterial activity against Escherichia coli DSM 1116 assessed as inhibition of bacterial growth incubated for overnight by serial dilution method. The format is functional.
Another test deals with Micrococcus luteus. Briefly: Antibacterial activity against Micrococcus luteus DSM 1790 assessed as inhibition of bacterial growth incubated for overnight by serial dilution method. The format is functional.
The test system of test [3] is Chromobacterium violaceum. Briefly: Antibacterial activity against Chromobacterium violaceum DSM 30191 assessed as inhibition of bacterial growth incubated for overnight by serial dilution method. The format is functional.
For another test, the system named is SK-OV-3. Briefly: Cytotoxicity against human SK-OV-3 cells assessed as inhibition of cell proliferation incubated for 5 days by MTT assay. The format is functional, cell-based. Conditions: SK-OV-3, 120 h. A digest of the protocol: as §1

Converted amounts (≈) assume the structure as drawn.

For the compound `NC[C@H]1O[C@H](O[C@H]2[C@H](O)[C@@H](O[C@H]3O[C@H](CO)[C@@H](O)[C@H](N)[C@H]3O)[C@H](N)C[C@@H]2N)[C@H](O)[C@@H](O)[C@@H]1O` [KANAMYCIN], in [1], the minimal inhibitory concentration (MIC) was found to be 1.7 µg/mL (≈ 3.51 µM).
Turning to NYSTATIN, the MIC in the test on Wickerhamomyces anomalus came to 16.7 µg/mL; in [2] it was 16.7 µg/mL; with Mucor hiemalis, 16.7 µg/mL; with Rhodotorula glutinis, 4.2 µg/mL.
In the case of `C/C(=C\c1csc(C)n1)[C@@H]1C[C@@H]2O[C@]2(C)CCC[C@H](C)[C@H](O)[C@@H](C)C(=O)C(C)(C)[C@@H](O)CC(=O)O1` [PATUPILONE], the IC50 with KB 3-1 was 6.9e-05 µM; in the test on L929 it was 0.0014 µM.
GENTAMICIN: the MIC in the test with Pseudomonas aeruginosa came out at 0.4 µg/mL.
On to `CN(C)[C@@H]1C(=O)C(C(N)=O)=C(O)[C@@]2(O)C(=O)C3=C(O)c4c(O)cccc4[C@@](C)(O)[C@H]3[C@H](O)[C@@H]12`, for which the MIC worked out at 0.4 µg/mL (≈ 0.869 µM) in the test on Staphylococcus aureus; 3.33 µg/mL (≈ 7.23 µM) in the test on Bacillus subtilis; 8.3 µg/mL (≈ 18 µM) in the test on Escherichia coli; 0.83 µg/mL (≈ 1.8 µM) in the test on Micrococcus luteus; 1.7 µg/mL (≈ 3.69 µM) in [3].
Consider `CC(C)=CCC/C(C)=C/Cc1c(O)cc(C)c(C(=O)O)c1O`, for which the MIC with Staphylococcus aureus and in the test on Bacillus subtilis was 66.7 µg/mL (≈ 219 µM) each time.
Turning to `CC(C)=CCC/C(C)=C/Cc1c(O)cc(C)c(C=O)c1O`, the IC50 was 62.5 µM in the test on KB 3-1 and 66 µM in the test on L929. The MIC is 8.33 µg/mL (≈ 28.9 µM) with Staphylococcus aureus, 4.2 µg/mL (≈ 14.6 µM) in the test on Bacillus subtilis, 16.7 µg/mL (≈ 57.8 µM) in the test with Mucor hiemalis and 33.3 µg/mL (≈ 116 µM) with Micrococcus luteus.
For the compound `CC(C)=CCc1c(C)cc(O)c(CC=C(C)C)c1O`, the figures for the IC50 with KB 3-1 and in the test on L929 were 57.7 µM and 53.8 µM, respectively. For the same compound, the MIC in the test with Staphylococcus aureus, in the test on Bacillus subtilis and in the test on Mucor hiemalis was 33.3 µg/mL (≈ 128 µM) each time.
In the case of `CC(C)=CCC/C(C)=C/Cc1c(O)c(Cl)c(C)c(C=O)c1O`, the IC50 came out at 7.7 µM in the test with KB 3-1, 18 µM in the test with L929 and 5.6 µM in the test with SK-OV-3. The MIC with Staphylococcus aureus worked out at 1.04 µg/mL (≈ 3.22 µM); in the test on Bacillus subtilis it was 2.1 µg/mL (≈ 6.5 µM); in the test with Mucor hiemalis, 33.3 µg/mL (≈ 103 µM).
Take `CC(C)=CCc1c(C)c(C(=O)O)c(O)c(CC=C(C)C)c1O`: the half-maximal inhibitory concentration (IC50) in the test with KB 3-1 turned out to be 42.7 µM; in the test on L929, 59.2 µM. The MIC with Staphylococcus aureus, in the test with Bacillus subtilis and with Mucor hiemalis was 66.7 µg/mL (≈ 219 µM) throughout.

In general, MIC refers to the smallest concentration in the dilution series that meets the test's criterion for growth inhibition. Broadly, the IC50 is the concentration that inhibits the measured activity by half.
